Key:
[1] = 4 h post injection, healthy athymic nude mice, i.v.
U251 MG cells = experiment: In vitro cell uptake; assay type: cell-based, human
How it was run: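 U251 MG cells were plated at 0.5 million/well the day before, PBS-washed twice, then incubated with 18F-labelled test tracer (6 μCi/well) in MEM at 37 °C for 0–240 min. For blocking, a 100-fold excess of unlabelled ATR inhibitor was co-incubated. At each time point, cells were PBS-washed twice and lysed in 1 M NaOH (10 min, 37 °C), and lysate activity was γ-counted.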

[2] = 1-octanol / 25 mM phosphate buffered saline pH 7.4
ATR [3] = conditions: cited from earlier work
ATR [4] = biological target: ATR (Homo sapiens, UniProt Q13535); experiment: Competitive displacement assay of [18F]-ATRi by Ve-821 in U251 MG cells; assay type: cell-based
Sequence of ATR (Homo sapiens, UniProt Q13535) (Q13535 whole entry): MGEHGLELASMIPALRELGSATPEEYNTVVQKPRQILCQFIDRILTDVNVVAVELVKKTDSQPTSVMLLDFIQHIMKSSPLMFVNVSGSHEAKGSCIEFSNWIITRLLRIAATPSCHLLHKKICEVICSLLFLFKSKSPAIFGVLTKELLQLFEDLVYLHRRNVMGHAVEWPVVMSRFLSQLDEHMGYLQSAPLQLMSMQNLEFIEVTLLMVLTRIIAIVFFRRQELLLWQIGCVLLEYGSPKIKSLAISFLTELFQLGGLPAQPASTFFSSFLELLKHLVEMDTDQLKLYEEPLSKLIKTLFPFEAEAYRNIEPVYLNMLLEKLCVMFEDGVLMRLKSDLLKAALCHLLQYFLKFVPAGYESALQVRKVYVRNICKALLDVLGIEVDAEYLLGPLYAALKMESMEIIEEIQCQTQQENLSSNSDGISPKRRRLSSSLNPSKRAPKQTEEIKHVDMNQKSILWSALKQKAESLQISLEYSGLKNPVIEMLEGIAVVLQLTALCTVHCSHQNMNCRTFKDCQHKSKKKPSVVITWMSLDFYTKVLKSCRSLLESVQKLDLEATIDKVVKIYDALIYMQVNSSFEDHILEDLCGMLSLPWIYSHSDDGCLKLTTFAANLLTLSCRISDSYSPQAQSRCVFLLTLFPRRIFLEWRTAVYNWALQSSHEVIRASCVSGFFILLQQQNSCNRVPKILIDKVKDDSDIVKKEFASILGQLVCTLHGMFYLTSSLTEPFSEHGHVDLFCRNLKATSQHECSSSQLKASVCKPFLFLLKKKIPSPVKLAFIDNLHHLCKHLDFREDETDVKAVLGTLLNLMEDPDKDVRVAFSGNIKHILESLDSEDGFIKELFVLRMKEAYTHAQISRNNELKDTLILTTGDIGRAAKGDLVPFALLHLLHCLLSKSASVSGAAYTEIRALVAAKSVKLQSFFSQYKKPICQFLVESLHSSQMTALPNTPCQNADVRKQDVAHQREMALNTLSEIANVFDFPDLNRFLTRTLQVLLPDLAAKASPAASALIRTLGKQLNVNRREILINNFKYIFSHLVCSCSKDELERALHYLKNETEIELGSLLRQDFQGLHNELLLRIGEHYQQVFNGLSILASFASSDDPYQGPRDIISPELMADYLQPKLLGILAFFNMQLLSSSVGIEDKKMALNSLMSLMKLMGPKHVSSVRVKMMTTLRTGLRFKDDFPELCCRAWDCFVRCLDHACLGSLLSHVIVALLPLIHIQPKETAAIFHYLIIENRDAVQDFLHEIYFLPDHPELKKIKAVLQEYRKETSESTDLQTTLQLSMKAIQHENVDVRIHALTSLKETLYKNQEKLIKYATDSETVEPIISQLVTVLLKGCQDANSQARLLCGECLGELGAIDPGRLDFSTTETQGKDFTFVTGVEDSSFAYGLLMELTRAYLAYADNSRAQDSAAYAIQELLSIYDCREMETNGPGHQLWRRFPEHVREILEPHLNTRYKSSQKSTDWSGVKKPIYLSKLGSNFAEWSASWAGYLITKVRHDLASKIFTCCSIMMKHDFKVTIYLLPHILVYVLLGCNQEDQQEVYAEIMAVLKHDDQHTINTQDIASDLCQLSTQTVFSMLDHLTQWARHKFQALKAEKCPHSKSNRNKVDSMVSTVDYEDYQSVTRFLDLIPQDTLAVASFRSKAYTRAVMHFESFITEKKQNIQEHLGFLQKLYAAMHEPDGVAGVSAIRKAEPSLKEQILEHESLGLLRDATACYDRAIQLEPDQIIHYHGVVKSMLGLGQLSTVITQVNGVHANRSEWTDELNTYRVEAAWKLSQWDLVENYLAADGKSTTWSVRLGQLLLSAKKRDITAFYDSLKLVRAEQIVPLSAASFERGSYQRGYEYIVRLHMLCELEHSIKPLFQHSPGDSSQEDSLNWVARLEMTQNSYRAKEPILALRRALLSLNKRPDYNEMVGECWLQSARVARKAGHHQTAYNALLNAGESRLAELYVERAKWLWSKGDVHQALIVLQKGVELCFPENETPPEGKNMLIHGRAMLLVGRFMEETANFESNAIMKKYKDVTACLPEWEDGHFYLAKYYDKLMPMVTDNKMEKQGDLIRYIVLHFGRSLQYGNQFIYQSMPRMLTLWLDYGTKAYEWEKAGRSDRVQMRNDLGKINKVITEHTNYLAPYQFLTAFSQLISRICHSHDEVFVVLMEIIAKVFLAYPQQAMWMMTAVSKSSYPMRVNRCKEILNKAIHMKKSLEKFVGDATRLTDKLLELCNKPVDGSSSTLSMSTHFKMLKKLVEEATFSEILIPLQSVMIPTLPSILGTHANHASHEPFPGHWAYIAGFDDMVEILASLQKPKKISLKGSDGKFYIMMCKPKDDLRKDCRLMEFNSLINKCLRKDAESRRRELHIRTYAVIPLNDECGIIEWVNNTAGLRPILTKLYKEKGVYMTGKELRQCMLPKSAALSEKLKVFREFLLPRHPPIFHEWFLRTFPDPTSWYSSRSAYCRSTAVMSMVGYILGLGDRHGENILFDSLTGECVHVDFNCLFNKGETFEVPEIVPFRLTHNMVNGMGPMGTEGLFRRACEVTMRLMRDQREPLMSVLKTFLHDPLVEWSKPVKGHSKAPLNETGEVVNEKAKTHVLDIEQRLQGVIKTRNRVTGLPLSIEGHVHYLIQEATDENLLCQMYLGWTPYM
Sequence of ATR (Homo sapiens, UniProt Q13535) (Q8WXE1 whole entry partner): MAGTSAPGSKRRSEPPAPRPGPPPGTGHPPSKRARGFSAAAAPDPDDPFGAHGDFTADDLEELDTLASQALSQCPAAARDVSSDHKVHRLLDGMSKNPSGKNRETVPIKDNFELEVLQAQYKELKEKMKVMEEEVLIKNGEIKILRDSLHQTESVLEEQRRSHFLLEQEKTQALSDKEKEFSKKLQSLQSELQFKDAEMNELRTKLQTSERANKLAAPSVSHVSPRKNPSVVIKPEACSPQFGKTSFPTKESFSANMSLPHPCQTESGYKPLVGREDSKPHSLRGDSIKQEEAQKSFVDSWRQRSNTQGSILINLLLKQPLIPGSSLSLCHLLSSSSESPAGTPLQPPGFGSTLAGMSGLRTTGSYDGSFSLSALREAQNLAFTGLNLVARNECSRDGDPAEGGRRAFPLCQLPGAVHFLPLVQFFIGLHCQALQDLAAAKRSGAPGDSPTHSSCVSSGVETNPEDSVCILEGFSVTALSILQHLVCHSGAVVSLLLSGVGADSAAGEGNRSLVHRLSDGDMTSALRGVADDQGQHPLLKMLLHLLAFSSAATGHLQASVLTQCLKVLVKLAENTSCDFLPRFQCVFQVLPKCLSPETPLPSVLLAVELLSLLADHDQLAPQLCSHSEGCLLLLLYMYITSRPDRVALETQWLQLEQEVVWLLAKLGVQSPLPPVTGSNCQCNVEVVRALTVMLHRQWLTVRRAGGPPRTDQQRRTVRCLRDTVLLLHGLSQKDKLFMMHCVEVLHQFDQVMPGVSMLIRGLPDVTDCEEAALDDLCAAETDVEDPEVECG
How it was run: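 U251 MG cells were grown in MEM with 10% heat-inactivated FBS and penicillin/streptomycin, then seeded at 10^5 cells 24 h before the assay. The 18F-labelled test tracer (final 0.667 nM) was co-incubated with unlabelled competitor (0–1333 nM) for 1 h at 37 °C. Cells were PBS-washed twice, lysed with 1 N NaOH, and bound 18F was γ-counted. Percent bound was run in triplicate and fitted against competitor concentration.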

[5] = Chemical Hydrophobicity Index; assay type: physicochemical; conditions: from HPLC retention time
How it was run: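 Reverse-phase HPLC retention times were measured for a set of standards with known CHI to build a standard curve. The CHI of the non-radioactive (19F) test compound was calculated from its retention time on that curve.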

Plasma protein binding = assay type: in vitro ADME; conditions: serum
How it was run: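 Equilibrium dialysis: 500 μM non-radioactive test compound in serum against PBS, 4 h at 37 °C on an orbital shaker at 100 rpm. Samples from both chambers were protein-precipitated (90/10 acetonitrile/water, 0.1% formic acid) and analysed by HPLC with peak integration. % bound = [1 − (buffer conc./plasma conc.)]×100, reported as mean ± SD.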

[6] = blocked with 100-fold excess Ve-821 pre-injected 30 min before, 120 min p.i.

**Q.** For `CS(=O)(=O)c1ccc(-c2cnc(N)c(C(=O)Nc3ccc([18F])cc3)n2)cc1` [[^18F]-9, 3-amino-N-(4-[^18F]phenyl)-6-(4-(methylsulfonyl)phenyl)pyrazine-2-carboxamide], which “ex vivo blood stability (tracer stable)” value [1] is on record?
**A.** The value was “greater than 97%”.

**Q.** What about the “cell uptake, blocked” value (U251 MG cells; U251 MG cells blocked with Ve-821 (100-fold excess), co-incubated 240 min) of the same compound?
**A.** Its value is 0.16±0.1%.

**Q.** And the cell uptake (U251 MG cells; U251 MG cells, 240 min incubation with [18F]-ATRi only)?
**A.** The cell uptake was 3.5 ± 0.1%.

**Q.** What about the LogPO/W [2] of the same compound?
**A.** The LogPO/W was 1.6.

**Q.** And the “clearance from bloodstream (fast phase)” value (2-phase decay curve, healthy mice, i.v.)?
**A.** Its value is under 10 min.

**Q.** And the weighted blood half-life (single bolus intravenous injection via tail vein, nude mice, two-phase decay fit)?
**A.** Its weighted blood half-life is 6.2 min.

**Q.** What about the tumor-to-brain ratio (U251 MG xenograft; U251 MG xenograft mice) of the same compound?
**A.** Its tumor-to-brain ratio is over 15.

**Q.** And the kidney uptake (U251 MG xenograft; biodistribution, 120 min p.i.)?
**A.** The kidney uptake was 3.51 ± 0.23 %ID/g.

**Q.** And the liver uptake (U251 MG xenograft; biodistribution, 120 min p.i.)?
**A.** Its liver uptake is 3.68± 1.39 %ID/g.

**Q.** And the “blood uptake, blocked” value (U251 MG xenograft; [6])?
**A.** The value was 0.84 ± 0.3 %ID/g.

**Q.** What about the “tumor uptake, blocked” value (U251 MG xenograft; [6]) of the same compound?
**A.** Its value is 0.46 ± 0.12 %ID/g.

**Q.** What about the blood uptake (U251 MG xenograft; unblocked, 120 min p.i., i.v.) of the same compound?
**A.** Its blood uptake is 1.85 ± 0.47 %ID/g.

**Q.** For `CS(=O)(=O)c1ccc(-c2cnc(N)c(C(=O)Nc3ccccc3)n2)cc1` [Ve-821], which IC50 (ATR [3]) is on record?
**A.** Its IC50 is 0.026 µM.

**Q.** And the IC50 (ATR [4])?
**A.** Its IC50 is 0.038 µM.

**Q.** Which CHI value [5] does the source give for `CS(=O)(=O)c1ccc(-c2cnc(N)c(C(=O)Nc3ccc(F)cc3)n2)cc1` [compound 5, 3-amino-N-(4-fluorophenyl)-6-(4-(methylsulfonyl)-phenyl)pyrazine-2-carboxamide] here?
**A.** Its CHI value is 76.8.

**Q.** And the fraction unbound at 4 h, 500 μM (Plasma protein binding)?
**A.** The fraction unbound at 4 h, 500 μM was about 0.1.

Source: article PMC5524211 (Nuclear medicine and biology, 2017)
